For orientation: IC50 means the concentration at which inhibition is half-maximal. A low value points to higher potency.

The subject of assay [1] is Escherichia coli. The assay can be described thus: microbe, parasite or virus in culture. Conditions: ATCC 25922.
Assay [2] has as its system Escherichia coli. The assay can be described thus: Inhibition of bacterial protein synthesis in cell-free Escherichia coli incubated for 1 hr and measured for every 20 mins by bacterial cell-free transcription-translation assay. The class given is functional. The procedure, abridged:
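E. coli cell-free coupled transcription-translation used a GFP gene in pEXP5-CT as template, started with 1 μg plasmid in 50 μL reactions. Feed buffer was added at 30 min, with incubation at 30 °C. Fluorescence (ex 475/em 520 nm) was read every 20 min. IC50 was taken at 1 h after feed addition from a four-parameter log(inhibitor)–response fit. Duplicates.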

Another assay relates to Klebsiella pneumoniae. The assay can be described thus: Antimicrobial activity against Klebsiella pneumoniae ATCC 43816 by broth microdilution method. The note with it: Klebsiella pneumoniae, ATCC 43816; read-out: MIC. The class given is functional. In short, it runs like this:
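Broth microdilution MIC per CLSI M07-A10, with inoculum prepared by direct colony suspension. Reference strains were from ATCC and NCTC.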

Converted amounts (≈) assume the structure as drawn. Non-standard residues stand in square brackets, D forms with d. Residues, ends and D or L forms follow the SMILES beside them. *: point of attachment. Dab(3S-OH) = NC[C@H](O)[C@H](N)C(=O)O; ΔZArg = N=C(N)NCC/C=C(\N)C(=O)O; dOrn = NCCC[C@@H](N)C(=O)O; Abu = CC[C@H](N)C(=O)O; NH(CH2)4NH2 = NCCCCN* A value given as a limit tells only on which side of the number the result lay.

Consider `N=C(N)NCC/C=C(\NC(=O)[C@H](CCCCN)NC(=O)[C@H](Cc1cnc[nH]1)NC(=O)[C@@H]1CCCN1C(=O)[C@@H](CCCN)NC(=O)CNC(=O)[C@@H](N)[C@@H](O)CN)C(=O)N[C@@H](CCCCN)C(=O)NCCCCN`, for which the MIC against Escherichia coli [1] and in the assay on Klebsiella pneumoniae was over 64 µg/mL in each case. For the same compound, the IC50 in the assay with Escherichia coli [2] (Escherichia coli) was over 40000 nM.
Regarding `C[C@H](NC(=O)[C@H](Cc1cnc[nH]1)NC(=O)[C@@H]1CCCN1C(=O)[C@@H](CCCN)NC(=O)CNC(=O)[C@@H](NC(=O)[C@@H](NC(=O)[C@@H](N)CCCCN)[C@@H](O)CN)[C@@H](O)CN)C(=O)N/C(=C\CCNC(=N)N)C(=O)N[C@@H](CCCCN)C(=O)NCCCCN`, the MIC in the assay on Escherichia coli [1] came to 16 µg/mL (≈ 13.3 µM); with Klebsiella pneumoniae, 4 µg/mL (≈ 3.31 µM). In the assay with Escherichia coli [2] (Escherichia coli), this compound came in with a half-maximal inhibitory concentration (IC50) of 1850 nM.
Consider `NCCCC[C@H](NC(=O)[C@H](Cc1cnc[nH]1)NC(=O)[C@@H]1CCCN1C(=O)[C@@H](CCCN)NC(=O)CNC(=O)[C@@H](NC(=O)[C@@H](NC(=O)[C@@H](N)CCCCN)[C@@H](O)CN)[C@@H](O)CN)C(=O)O`, for which the MIC against Escherichia coli [1] and in the assay with Klebsiella pneumoniae was over 64 µg/mL each time. Moreover, in the assay on Escherichia coli [2] (Escherichia coli), the 50% inhibitory concentration (IC50) was determined as 10000 nM.
For `C[C@H](NC(=O)[C@@H](N)CCCCN)C(=O)N[C@H](C(=O)NCC(=O)N[C@H](CCCN)C(=O)N1CCC[C@H]1C(=O)N[C@@H](Cc1cnc[nH]1)C(=O)N[C@@H](CCCCN)C(=O)N/C(=C\CCNC(=N)N)C(=O)N[C@@H](CCCCN)C(=O)NCCCCN)[C@@H](O)CN`, the MIC in the assay with Escherichia coli [1] and in the assay with Klebsiella pneumoniae was over 64 µg/mL each time. For the same compound, in the assay on Escherichia coli [2] (Escherichia coli), the IC50 turned out to be 4500 nM.
In the case of `C[C@@H](NC(=O)CNC(=O)[C@@H](NC(=O)[C@@H](NC(=O)[C@@H](N)CCCCN)[C@@H](O)CN)[C@@H](O)CN)C(=O)N1CCC[C@H]1C(=O)N[C@@H](Cc1cnc[nH]1)C(=O)N[C@@H](CCCCN)C(=O)N/C(=C\CCNC(=N)N)C(=O)N[C@@H](CCCCN)C(=O)NCCCCN`, the MIC against Escherichia coli [1] and with Klebsiella pneumoniae was over 64 µg/mL in each case. Besides, the IC50 in the assay on Escherichia coli [2] (Escherichia coli) is over 40000 nM.
As for `N=C(N)NCC/C=C(\NC(=O)[C@H](CCCCN)NC(=O)[C@H](Cc1cnc[nH]1)NC(=O)[C@@H]1CCCN1C(=O)[C@@H](CCCN)NC(=O)CNC(=O)[C@@H](NC(=O)[C@H](CO)NC(=O)[C@@H](N)CCCCN)[C@@H](O)CN)C(=O)N[C@@H](CCCCN)C(=O)NCCCCN`, the MIC in the assay on Escherichia coli [1] and with Klebsiella pneumoniae was over 64 µg/mL throughout. This compound registered an IC50 in the assay on Escherichia coli [2] (Escherichia coli) of over 40000 nM.
As for `NCCCC[C@H](N)C(=O)N[C@H](C(=O)N[C@H](C(=O)NCC(=O)N[C@H](CCCN)C(=O)N1CCC[C@H]1C(=O)N[C@@H](Cc1cnc[nH]1)C(=O)O)[C@@H](O)CN)[C@@H](O)CN`, the MIC with Escherichia coli [1] and with Klebsiella pneumoniae was over 64 µg/mL in each case. This compound also gave an IC50 in the assay with Escherichia coli [2] (Escherichia coli) of 9600 nM.
Regarding `N=C(N)NCC/C=C(\NC(=O)[C@H](CCCCN)NC(=O)[C@H](Cc1cnc[nH]1)NC(=O)[C@@H]1CCCN1C(=O)[C@@H](CCCN)NC(=O)CNC(=O)[C@@H](NC(=O)[C@@H](N)[C@@H](O)CN)[C@@H](O)CN)C(=O)N[C@@H](CCCCN)C(=O)NCCCCN`, the MIC against Escherichia coli [1] and with Klebsiella pneumoniae was over 64 µg/mL throughout. In addition, the IC50 in the assay with Escherichia coli [2] (Escherichia coli) is over 40000 nM.
Consider `C[C@H](O)[C@H](NC(=O)[C@@H](N)CCCCN)C(=O)N[C@H](C(=O)NCC(=O)N[C@H](CCCN)C(=O)N1CCC[C@H]1C(=O)N[C@@H](Cc1cnc[nH]1)C(=O)N[C@@H](CCCCN)C(=O)N/C(=C\CCNC(=N)N)C(=O)N[C@@H](CCCCN)C(=O)NCCCCN)[C@@H](O)CN`, for which the MIC against Escherichia coli [1] and with Klebsiella pneumoniae was over 64 µg/mL in each case. The IC50 in the assay with Escherichia coli [2] (Escherichia coli) was over 40000 nM.
`C/C=C(\NC(=O)[C@H](CCCCN)NC(=O)[C@H](Cc1cnc[nH]1)NC(=O)[C@@H]1CCCN1C(=O)[C@@H](CCCN)NC(=O)CNC(=O)[C@@H](NC(=O)[C@@H](NC(=O)[C@@H](N)CCCCN)[C@@H](O)CN)[C@@H](O)CN)C(=O)N[C@@H](CCCCN)C(=O)NCCCCN`: the MIC worked out at 16 µg/mL (≈ 13.4 µM) in the assay on Escherichia coli [1] and 8 µg/mL (≈ 6.7 µM) with Klebsiella pneumoniae. In the assay on Escherichia coli [2] (Escherichia coli), this compound yielded an IC50 of 830 nM.
On to `C[C@H](N)C(=O)N[C@H](C(=O)N[C@H](C(=O)NCC(=O)N[C@H](CCCN)C(=O)N1CCC[C@H]1C(=O)N[C@@H](Cc1cnc[nH]1)C(=O)N[C@@H](CCCCN)C(=O)N/C(=C\CCNC(=N)N)C(=O)N[C@@H](CCCCN)C(=O)NCCCCN)[C@@H](O)CN)[C@@H](O)CN` (H-A[Dab(3S-OH)][Dab(3S-OH)]G[dOrn]PHK[ΔZArg]K-{NH(CH2)4NH2}), for which the MIC in the assay with Escherichia coli [1] stood at 16 µg/mL (≈ 13.3 µM); in the assay on Klebsiella pneumoniae, 8 µg/mL (≈ 6.63 µM). This compound also returned an IC50 in the assay with Escherichia coli [2] (Escherichia coli) of 730 nM.
For `N=C(N)NCC/C=C(\NC(=O)[C@H](CCCCN)NC(=O)[C@H](Cc1cnc[nH]1)NC(=O)[C@@H]1CCCN1C(=O)[C@@H](CCCN)NC(=O)CNC(=O)CNC(=O)[C@@H](NC(=O)[C@@H](N)CCCCN)[C@@H](O)CN)C(=O)N[C@@H](CCCCN)C(=O)NCCCCN` (H-K[Dab(3S-OH)]GG[dOrn]PHK[ΔZArg]K-{NH(CH2)4NH2}), the MIC against Escherichia coli [1] and in the assay on Klebsiella pneumoniae was 8 µg/mL (≈ 6.64 µM) in each case. Also, in the assay on Escherichia coli [2] (Escherichia coli), inhibition was half-maximal at 1060 nM (IC50).
Turning to `N=C(N)NCC/C=C(\NC(=O)[C@H](CCCCN)NC(=O)[C@H](Cc1cnc[nH]1)NC(=O)[C@@H]1CCCN1C(=O)[C@@H](CCCN)NC(=O)CNC(=O)[C@H](CO)NC(=O)[C@@H](NC(=O)[C@@H](N)CCCCN)[C@@H](O)CN)C(=O)N[C@@H](CCCCN)C(=O)NCCCCN` (H-K[Dab(3S-OH)]SG[dOrn]PHK[ΔZArg]K-{NH(CH2)4NH2}), the MIC with Escherichia coli [1] and with Klebsiella pneumoniae was 4 µg/mL (≈ 3.24 µM) throughout. The compound further had an IC50 in the assay with Escherichia coli [2] (Escherichia coli) of 660 nM.
Consider `CC(C)[C@H](NC(=O)[C@@H](NC(=O)[C@@H](N)CCCCN)[C@@H](O)CN)C(=O)NCC(=O)N[C@H](CCCN)C(=O)N1CCC[C@H]1C(=O)N[C@@H](Cc1cnc[nH]1)C(=O)N[C@@H](CCCCN)C(=O)N/C(=C\CCNC(=N)N)C(=O)N[C@@H](CCCCN)C(=O)NCCCCN` (H-K[Dab(3S-OH)]VG[dOrn]PHK[ΔZArg]K-{NH(CH2)4NH2}), for which the MIC was 4 µg/mL (≈ 3.21 µM) in the assay with Escherichia coli [1] and 2 µg/mL (≈ 1.6 µM) in the assay on Klebsiella pneumoniae. This compound gave an IC50 in the assay on Escherichia coli [2] (Escherichia coli) of 800 nM.
The matching figures for `CC[C@H](NC(=O)[C@@H](NC(=O)[C@@H](N)CCCCN)[C@@H](O)CN)C(=O)NCC(=O)N[C@H](CCCN)C(=O)N1CCC[C@H]1C(=O)N[C@@H](Cc1cnc[nH]1)C(=O)N[C@@H](CCCCN)C(=O)N/C(=C\CCNC(=N)N)C(=O)N[C@@H](CCCCN)C(=O)NCCCCN` (H-K[Dab(3S-OH)][Abu]G[dOrn]PHK[ΔZArg]K-{NH(CH2)4NH2}): 4 µg/mL (≈ 3.24 µM), 4 µg/mL (≈ 3.24 µM) and 730 nM.
As for `C[C@H](NC(=O)[C@@H](CCCN)NC(=O)CNC(=O)[C@@H](NC(=O)[C@@H](NC(=O)[C@@H](N)CCCCN)[C@@H](O)CN)[C@@H](O)CN)C(=O)N[C@@H](Cc1cnc[nH]1)C(=O)N[C@@H](CCCCN)C(=O)N/C(=C\CCNC(=N)N)C(=O)N[C@@H](CCCCN)C(=O)NCCCCN` (H-K[Dab(3S-OH)][Dab(3S-OH)]G[dOrn]AHK[ΔZArg]K-{NH(CH2)4NH2}), the MIC with Escherichia coli [1] amounted to 16 µg/mL (≈ 12.9 µM); in the assay on Klebsiella pneumoniae, 32 µg/mL (≈ 25.8 µM). Further, half-maximal inhibition in the assay with Escherichia coli [2] (Escherichia coli) (IC50) was put at 2410 nM.
In the case of `O=C(N[C@H](CO)[C@H](O)c1ccc([N+](=O)[O-])cc1)C(Cl)Cl` [CHLORAMPHENICOL], the midpoint of inhibition in the assay on Escherichia coli [2] (Escherichia coli), the IC50, lay at 7740 nM.
For `CC[C@H]1OC(=O)[C@H](C)[C@@H](O[C@H]2C[C@@](C)(OC)[C@@H](O)[C@H](C)O2)[C@H](C)[C@@H](O[C@@H]2O[C@H](C)C[C@H](N(C)C)[C@H]2O)[C@](C)(O)C[C@@H](C)C(=O)[C@H](C)[C@@H](O)[C@]1(C)O` [ERYTHROMYCIN], the concentration for half-maximal inhibition (IC50) in the assay on Escherichia coli [2] (Escherichia coli) is 2120 nM.
Regarding `CN[C@@H]1[C@H](O)[C@H](NC)[C@H]2O[C@@]3(O)C(=O)C[C@@H](C)O[C@H]3O[C@@H]2[C@H]1O` [SPECTINOMYCIN], the concentration for half-maximal inhibition (IC50) in the assay on Escherichia coli [2] (Escherichia coli) came out at 990 nM.
In turn, GENTAMICIN showed a half-maximal inhibitory concentration (IC50) in the assay with Escherichia coli [2] of 310 nM.

The record behind these values is ChEMBL document CHEMBL4145683, “Total Synthesis and Structure-Activity Relationships Study of Odilorhabdins, a New Class of Peptides Showing Potent Antibacterial Activity” (J Med Chem, 2018).
